Reference: ChEMBL document CHEMBL1221230, “Inhibition of eukaryotic translation elongation by cycloheximide and lactimidomycin” (Nat Chem Biol, 2010)
The source made the active and inactive calls. The rule behind the calls is not given here. Numbered stars: 1 amine (or outer) side, 2 acyl side, 3 side chain; on linkers, the order of the positions; unused ones are H or OH. Bridge positions count the residues as written; N and C are the ends. Square brackets hold non-standard residues; d marks the D form. Peptide text beside a SMILES is read from it. I, II: the chains in the order shown. Actinocin(1to9) = Cc1c2oc3c(C)ccc(C(=O)[*:2])c3nc-2c(C(=O)[*:1])c(N)c1=O; NMeV = CN[C@H](C(=O)O)C(C)C; Sar = CNCC(=O)O

How the values were obtained:
HeLa [1] = experiment: Antiproliferative activity against human HeLa cells assessed as incorporation of [3H]thymidine in nuclear DNA at 2.5 uM after 24 hrs by scintillation counting; type: functional, cell-based
In short: (§1)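 Each of three tumour cell lines incubated with compound at 2.5 μM for 24 h, then [³H]thymidine added to monitor DNA synthesis; initial proliferation screen.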

MDA-MB-231 = experiment: Antiproliferative activity against human MDA-MB-231 cells assessed as incorporation of [3H]thymidine in nuclear DNA at 2.5 uM after 24 hrs by scintillation counting; type: functional, cell-based; in short: as §1
Jurkat = experiment: Antiproliferative activity against human Jurkat cells assessed as incorporation of [3H]thymidine in nuclear DNA at 2.5 uM after 24 hrs by scintillation counting; type: functional, cell-based; in short: as §1
HeLa [2] = experiment: Inhibition of protein synthesis in human HeLa cells assessed as [35S]cysteine/methionine utilization after 2 hrs by scintillation spectroscopy; type: functional, cell-based
In short: (§2)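 HeLa cells incubated 2 h with varying compound concentrations plus [³⁵S]cysteine/methionine (translation) or [³H]uridine (transcription). Protein synthesis: scintillation counting of TCA-precipitated protein on PVDF membrane. Transcription: scintillation counting of nucleic acids bound to GF/C glass fibre filter.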

HeLa [3] = experiment: Inhibition of transcriptional activity in human HeLa cells assessed as [3H]uridine utilization after 2 hrs by scintillation counting; type: functional, cell-based; in short: as §2
Saccharomyces cerevisiae [4] = experiment: Antimicrobial activity against Saccharomyces cerevisiae J47alpha; type: functional, organism-based
In short: (§3)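 Four isogenic S. cerevisiae strain pairs, each differing only by presence or absence of cyh2, exposed to varying compound concentrations; growth read by optical density; IC50 derived per strain, resistance as ratio between paired strains.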

Saccharomyces cerevisiae [5] = experiment: Antimicrobial activity against Saccharomyces cerevisiae JB503; type: functional, organism-based; in short: as §3
Saccharomyces cerevisiae [6] = experiment: Antimicrobial activity against Saccharomyces cerevisiae BY686 expressing ribosomal protein cyh2 and harboring mutation in rpl28; type: functional, organism-based; in short: as §3
Saccharomyces cerevisiae [7] = experiment: Antimicrobial activity against Saccharomyces cerevisiae BY108; type: functional, organism-based; in short: as §3
Saccharomyces cerevisiae [8] = experiment: Antimicrobial activity against Saccharomyces cerevisiae BY724 expressing ribosomal protein cyh2 and harboring mutation in rpl28; type: functional, organism-based; in short: as §3
Saccharomyces cerevisiae [9] = experiment: Antimicrobial activity against Saccharomyces cerevisiae JB281; type: functional, organism-based; in short: as §3
Saccharomyces cerevisiae [10] = experiment: Antimicrobial activity against Saccharomyces cerevisiae BY740 expressing ribosomal protein cyh2 and harboring mutation in rpl28; type: functional, organism-based; in short: as §3
Saccharomyces cerevisiae [11] = experiment: Fold resistance, ratio of IC50 Saccharomyces cerevisiae J407alpha expressing ribosomal protein cyh2 and harboring mutation in rpl28 to IC50 for Saccharomyces cerevisiae J47alpha; type: functional; in short: as §3
Saccharomyces cerevisiae [12] = experiment: Fold resistance, ratio of IC50 for Saccharomyces cerevisiae BY686 expressing ribosomal protein cyh2 and harboring mutation in rpl28 to IC50 Saccharomyces cerevisiae JB503; type: functional; in short: as §3
Saccharomyces cerevisiae [13] = experiment: Fold resistance, ratio of IC50 for Saccharomyces cerevisiae BY724 expressing ribosomal protein cyh2 and harboring mutation in rpl28 to IC50 for Saccharomyces cerevisiae BY108; type: functional; in short: as §3
Saccharomyces cerevisiae [14] = experiment: Fold resistance, ratio of IC50 for Saccharomyces cerevisiae BY740 expressing ribosomal protein cyh2 and harboring mutation in rpl28 to IC50 for Saccharomyces cerevisiae […]; type: functional; in short: as §3
HEK-293T [15] = experiment: Effect on polyribosome profiling in human HEK293T cells assessed as depletion of polysomes at 50 uM after 30 mins by spectrophotometry; type: functional, cell-based
In short: (§4)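 HEK 293T cells treated 30 min with compound, then lysed; lysates centrifuged through 15–45% sucrose gradient to give polysome profiles.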

[16] = Inhibition of [32P]deacetylated phe-tRNA binding to 60S ribosome E-site by footprinting assay
HEK-293T [17] = experiment: Effect on polyribosome profiling in human HEK293T cells assessed as depletion of polysomes at 100 uM after 30 mins by spectrophotometry; type: functional, cell-based; in short: as §4
HEK-293T [18] = experiment: Effect on polyribosome profiling in human HEK293T cells assessed as accumulation of 80S ribosomes at 100 uM after 30 mins by spectrophotometry; type: functional, cell-based; in short: as §4
[19] = Effect on polyribosome profiling assessed as accumulation of 80S ribosomes after 15 mins by scintillation spectroscopy; type: functional
In short: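 Capped [³²P]-labelled rabbit β-globin RNA incubated in rabbit reticulocyte lysate with compound for 15 min, then centrifuged through 10–35% sucrose gradient.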

Oryctolagus cuniculus = species: Oryctolagus cuniculus; experiment: Inhibition of translational activity in rabbit reticulocyte assessed as occurrence of ribosomal arrest at start codon at 10 mM by toeprinting assay; type: functional
In short: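 Labelled rabbit β-globin mRNA incubated in rabbit reticulocyte lysate with inhibitor; mixture centrifuged through sucrose gradient, 80S fractions taken to isolate stalled ribosomes; primer extended by AMV reverse transcriptase toward stalled ribosome to map arrest site.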

[20] = target: T1, Elongation factor 1-alpha 1 (Homo sapiens) (UniProt P68104); experiment: Inhibition of eEF1A-mediated tRNA binding to ternary complex at 200 uM after 10 mins by filtration binding assay
T1 sequence (whole entry): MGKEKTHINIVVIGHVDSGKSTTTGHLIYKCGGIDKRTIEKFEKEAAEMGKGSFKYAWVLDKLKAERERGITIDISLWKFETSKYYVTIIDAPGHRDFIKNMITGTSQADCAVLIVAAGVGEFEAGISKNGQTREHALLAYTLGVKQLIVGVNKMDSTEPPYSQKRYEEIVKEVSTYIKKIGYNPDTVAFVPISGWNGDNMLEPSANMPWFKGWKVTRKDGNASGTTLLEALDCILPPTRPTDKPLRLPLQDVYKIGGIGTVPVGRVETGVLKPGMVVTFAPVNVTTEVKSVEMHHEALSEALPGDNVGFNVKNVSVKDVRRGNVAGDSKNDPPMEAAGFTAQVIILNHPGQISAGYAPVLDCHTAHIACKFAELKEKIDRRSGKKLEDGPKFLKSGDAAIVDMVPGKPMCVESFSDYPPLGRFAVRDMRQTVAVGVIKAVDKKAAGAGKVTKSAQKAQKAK
In short: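 Ribosomes (89 pmol) in 20 mM HEPES pH 7.4, 100 mM KCl, 10 mM MgCl₂, 1 mM DTT with 200 ng poly(U), 2.2 μg eEF1A, 150 μM GDPNP and 200 μM compound, before 10 pmol [¹⁴C]Phe-tRNA^Phe added; 10 min at 37°C; nitrocellulose filtration, scintillation counting.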

[21] = target: Elongation factor 2 (Homo sapiens) (UniProt P13639); experiment: Inhibition of eEF2-mediated tRNA translocation assessed as inhibition of phenylalanyl puromycin formation
In short: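 Set up as eEF1A binding assay but with GTP; 5 min at 37°C, compound added to 200 μM final, 5 min at room temperature, then eEF2, puromycin and GTP added; 10 min at 37°C; ethyl acetate-extractable phenylalanyl-puromycin counted by scintillation.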

[22] = target: Elongation factor 2 (Homo sapiens) (UniProt P13639); experiment: Inhibition of eEF2-mediated tRNA translocation assessed as decrease in tripeptide (Met-Phe-Phe) formation by TLC
[23] = target: Elongation factor 2 (Homo sapiens) (UniProt P13639); experiment: Inhibition of eEF2-mediated tRNA translocation assessed as induction of dipeptide accumulation by TLC
Saccharomyces cerevisiae [24] = experiment: Antimicrobial activity against Saccharomyces cerevisiae J407alpha expressing ribosomal protein cyh2 and harboring mutation in rpl28; type: functional, organism-based; in short: as §3
[25] = Binding affinity to 60S ribosome E-site by footprinting assay
In short: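 DMS footprinting of salt-washed 80S ribosomes preincubated 5 min at room temperature with compound, DMS then 5 min at 37°C; rRNA primer extension with AMV reverse transcriptase and [α-³²P]TTP, sequencing gel. For K_D, 300 μl volume at 50 or 100 nM ribosomes titrated with increasing compound.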

[26] = Inhibition of elF4A-mediated renilla luciferase translational activity at 100 to 200 nM in presence of HCV IRES element
[27] = Inhibition of elF4A-mediated renilla luciferase translational activity at 200 to 2000 nM in presence of HCV IRES element
[28] = Effect on peptidyl transfer assessed as [35S]methionyl-puromycin formation by TLC

For `CO[C@@H](/C=C/CC/C=C/C(=O)O)[C@@H](O)[C@H](C)[C@@H](O)/C(C)=C/[C@H](C)C(=O)CCCC1CC(=O)NC(=O)C1`, the Activity (HeLa [1]) was “inactive”, the Activity (MDA-MB-231) was “inactive” and the Activity (Jurkat) was “inactive”. The inhibition (HeLa [2]) was “inactive”.
With `CO[C@H]1/C=C/CC/C=C/C(=O)O[C@@H](/C(C)=C/[C@H](C)C(=O)CCCC2CC(=O)NC(=O)C2)[C@@H](C)[C@@H]1O` [ISOMIGRASTATIN] the Activity (HeLa [1]) was “inactive”, the Activity (MDA-MB-231) was “inactive” and the Activity (Jurkat) was “inactive”. For the same compound, the IC50 (HeLa [2]) was 624 nM, the inhibition (HeLa [2]) was “Dose-dependent effect” and the IC50 (HeLa [3]) was over 10000 nM.
Compound `C[C@@H]1C[C@@H]([C@H](O)CC2CC(=O)NC(=O)C2)C(=O)[C@@H](C)C1` [CYCLOHEXIMIDE] has an IC50 (Saccharomyces cerevisiae [4]) of 88 nM, an IC50 (Saccharomyces cerevisiae [5]) of 32 nM and an IC50 (Saccharomyces cerevisiae [6]) of 7420 nM. It also gave an IC50 (Saccharomyces cerevisiae [7]) of 675 nM, an IC50 (Saccharomyces cerevisiae [8]) of 52100 nM and an IC50 (Saccharomyces cerevisiae [9]) of 227 nM. For the same compound, the IC50 (Saccharomyces cerevisiae [10]) was 17300 nM, the “Ratio IC50” value (Saccharomyces cerevisiae [11]) was 232.2 and the “Ratio IC50” value (Saccharomyces cerevisiae [12]) was 232.4. The “Ratio IC50” value (Saccharomyces cerevisiae [13]) was 77, the “Ratio IC50” value (Saccharomyces cerevisiae [14]) was 76.3 and the Activity (HEK-293T [15]) was “Active”. The inhibition [16] was “inactive”, the IC50 (HeLa [2]) was 532 nM and the inhibition (HeLa [2]) was “Dose-dependent effect”. For the same compound, the IC50 (HeLa [3]) was 2880 nM, the Activity (HEK-293T [17]) was “inactive” and the Activity (HEK-293T [18]) was “inactive”. For the same compound, the Activity [19] was “Active”, the inhibition (Oryctolagus cuniculus) was “inactive” and the inhibition [20] was “inactive”. The inhibition [21] was “Active”, the inhibition [22] was “Active” and the inhibition [23] was “Active”. The IC50 (Saccharomyces cerevisiae [24]) was 20500 nM, the Activity [25] was “Dose-dependent effect” and the Kd [25] was 15000 nM.
For `CO[C@@H](/C=C/CC/C=C/C(=O)O)[C@@H](O)[C@H](C)/C=C(\C)[C@H](O)[C@H](C)C(=O)CCCC1CC(=O)NC(=O)C1`, the Activity (HeLa [1]) was “inactive”, the Activity (MDA-MB-231) was “inactive” and the Activity (Jurkat) was “inactive”.
For `Cc1c2oc3c(C)ccc(C(=O)N[C@@H]4C(=O)N[C@H](C(C)C)C(=O)N5CCC[C@H]5C(=O)N(C)CC(=O)N(C)[C@@H](C(C)C)C(=O)O[C@@H]4C)c3nc-2c(C(=O)N[C@@H]2C(=O)N[C@H](C(C)C)C(=O)N3CCC[C@H]3C(=O)N(C)CC(=O)N(C)[C@@H](C(C)C)C(=O)O[C@@H]2C)c(N)c1=O` [DACTINOMYCIN] (I: T[dV]P[Sar][NMeV] / II: T[dV]P[Sar][NMeV]; ester I:1-I:C, II:1-II:C; linker I:N-II:N via Actinocin(1to9)), the IC50 (HeLa [2]) was 520 nM, the inhibition (HeLa [2]) was “Dose-dependent effect” and the IC50 (HeLa [3]) was 262 nM.
With `CC(/C=C/C(C)=C/[C@@H]1Cc2nc(cs2)[C@@H](C)C[C@@H](N)CC(=O)O[C@@H](C)C/C(C)=C/C=C\C(=O)O1)=C\CN(C)C` the inhibition [26] was “Active” and the inhibition [27] was “Active”.
For `CSC[S@@+]([O-])CC(CO)NC(=O)/C=C/c1c(C)[nH]c(=O)[nH]c1=O` (stereo not given in full), the Activity [28] was “Active”.
For `C/C(=C\[C@H](C)C(=O)C[C@H](O)CC1CC(=O)NC(=O)C1)[C@@H]1OC(=O)CCCC/C=C/C=C\[C@@H]1C` [2H LACTIMIDOMYCIN K], the Activity (HeLa [1]) was “inactive”, the Activity (MDA-MB-231) was “inactive” and the Activity (Jurkat) was “inactive”. For the same compound, the IC50 (HeLa [2]) was 98.5 nM and the IC50 (HeLa [3]) was over 10000 nM.
With `CO[C@H]1/C=C/CC/C=C/C(=O)O[C@@H](/C(C)=C/[C@H](C)C(=O)/C=C/CC2CC(=O)NC(=O)C2)[C@@H](C)[C@@H]1O` [DIDEHYDRO ISOMIGRASTATIN] the Activity (HeLa [1]) was “inactive”, the Activity (MDA-MB-231) was “inactive” and the Activity (Jurkat) was “inactive”. For the same compound, the IC50 (HeLa [2]) was 1910 nM and the IC50 (HeLa [3]) was over 10000 nM.
With `CO[C@H]1/C=C/CC/C=C/C(=O)O[C@H]([C@H](C)C(=O)CCCC2CC(=O)NC(=O)C2)/C(C)=C\[C@@H](C)[C@@H]1O` the Activity (HeLa [1]) was “inactive”, the Activity (MDA-MB-231) was “inactive” and the Activity (Jurkat) was “inactive”. The inhibition (HeLa [2]) was “inactive”.
